In the library only some 4.6% were active in any assay of this set; here they are far more common.
TAAR1 agonist = agonists of human TAAR1. activation, % at 3 µM. AID 624467. CHO RD-HGA16 TAAR1, Fluo-8 calcium fluorescence; vehicle wells 0%, saturating PEA agonist 100%. Q96RJ0. 0.99% of 360,000 active;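 active = activation above the mean activation of all test compounds in the run plus 3 SD, cut at about 38% in these data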
Target sequence (Q96RJ0 whole entry, looked up): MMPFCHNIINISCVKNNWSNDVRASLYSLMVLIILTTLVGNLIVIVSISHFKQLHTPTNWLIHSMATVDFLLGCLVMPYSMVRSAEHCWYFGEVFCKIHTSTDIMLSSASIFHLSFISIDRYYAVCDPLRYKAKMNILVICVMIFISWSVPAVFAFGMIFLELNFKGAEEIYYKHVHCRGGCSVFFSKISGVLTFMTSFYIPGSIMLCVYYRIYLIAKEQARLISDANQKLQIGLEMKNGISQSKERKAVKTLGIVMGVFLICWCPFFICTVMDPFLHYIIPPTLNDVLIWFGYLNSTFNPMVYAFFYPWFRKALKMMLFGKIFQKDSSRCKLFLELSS
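System: CHO-derived RD-HGA16 cells with stable Gα16 and human TAAR1. Times: 17-24 h plating, Fluo-8 75 min 37 °C, 30 min RT. Measured by: calcium-sensitive Fluo-8 signal, excitation 470-495, emission 515-575 nm. Read-out basis: % activation relative to PEA EC100 response. Control set: DMSO and PEA EC100. Repeats: no replicates (n 1).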
CHO parental Ca = counter-screen for OX1R antagonists: effect in parental CHO cells; parental CHO-K1, ATP-induced calcium, Fluo-8 fluorescence; inhibition, % at 5.6 µM; 0.63% of 330,000 active;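 active = inhibition above that plate's mean sample inhibition plus 3 SD, cut at about 26% in these data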
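Material: Parental CHO cells | Reagent: ATP | Compound dosing: Single nominal dose of 5.6 µM per compound | Detection: Intracellular calcium via Fluo-8 no-wash fluorescent dye | Read-out: % inhibition of ATP-induced calcium mobilization | Benchmarks: Low control ATP plus DMSO, high control DMSO only | Replicates: Singlicate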
OX1R antag-1 = blocks the human orexin 1 receptor | O43613 | CHO/OX1R cells, Fluo-8 calcium fluorescence, orexin A | inhibition, % at 5 µM | 0.43% of 330,000 active;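 active = inhibition above its plate's threshold, mean inhibition of all tested compounds on the plate plus 3 SD, cut at about 37% in these data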
OX1R antag-2 = antagonists of human orexin 1 receptor (OX1R) | AID 485270 | inhibition, % at 6.6 µM | O43613 | 1.8% of 330,000 active | OX1R-expressing cells, FRET antagonist read-out; in the data active = inhibition mostly above about 38%, no sharp cut-off; inactive = mostly below about 40%
GPR7 antagonist = antagonists of human GPR7 (neuropeptides B/W receptor 1). 1.1% of 290,000 active. inhibition, % at 4.4 µM. AID 1861. GPR7-expressing cells, fluorescence antagonist assay. P48145; in the data active = inhibition above about 16%, passing the limit was not always enough;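 note: cells stimulated with the agonist NPW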
TAAR1 antag = antagonists of human TAAR1; Q96RJ0; CHO RD-HGA16 TAAR1, Fluo-8 calcium fluorescence, antagonist; inhibition, % at 3 µM; 1.5% of 360,000 active;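 active = inhibition above a per-plate cutoff, the mean inhibition of test compounds on that plate plus 3 SD, cut at about 49% in these data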
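System: CHO RD-HGA16 cells bearing hTAAR1. Reagent: EC80 β-phenethylamine stimulus. Schedule: seeding 17-24 h prior, 75-min 37 °C, 30-min RT dye loading. Signal: Fluo-8 intracellular calcium dye fluorescence, real-time kinetic reads. Read-out: % inhibition from peak post-agonist over basal fluorescence ratio. Benchmarks: vehicle wells and EC80 agonist wells. Replicates: n of 1.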
Of the large screens only hits and unclear results are named; the others gave an inactive call.

C=CCNc1ccc2c(c1)OC[C@H](CC(C)C)NS2(=O)=O	none (no result: CHO parental Ca, OX1R antag-1, OX1R antag-2, GPR7 antagonist)
CCCNc1nc2c(c(=O)n(C)c(=O)n2C)n1CCc1ccccc1	none
Cc1ccc(NC(=O)c2ccc(Cl)c(NC(=O)c3cccs3)c2)cc1	none
CCCSc1cc(NCCOC(=O)CCC)c([N+](=O)[O-])c2nonc12	OX1R antag-2 66
COc1ccc(CN(C)C(=O)c2cccc(Oc3ccccc3)c2)c(OC)c1OC	TAAR1 antag 54
COc1ccccc1N(Cc1ccccc1)S(=O)(=O)c1cccc(C(=O)Nc2ccc(C)cn2)c1	TAAR1 antag 50 (no result: GPR7 antagonist)
Cc1ccc(CC(=O)Nc2nc3ccccc3s2)cc1	none
O=C(CN1CCC(c2nc3ccccc3s2)CC1)N1CCCCC1	none
Oc1cc(O)cc(C=Cc2ccc(O)c(O)c2)c1	none (no result: CHO parental Ca, OX1R antag-1, OX1R antag-2, GPR7 antagonist)
CCOC(=O)c1sc(NC(=O)CSc2n[nH]c(-c3ccccc3)n2)c(C#N)c1C	CHO parental Ca 40, OX1R antag-1 46
COc1cc(-c2nnc(COC(=O)C3c4ccccc4Oc4ccccc43)o2)cc(OC)c1OC	OX1R antag-2 43
CCC(=O)[C@@H](C)[C@@H](OC(C)=O)[C@H](C)C[C@@H](C)[C@H]1OC(=O)C[C@@]2(O)CC=C(C)C(O2)C(C)=CCCC[C@H](O[C@H]2C[C@@H](OC(N)=O)[C@H](OC(C)=O)[C@@H](C)O2)C=C[C@H](C)C[C@H]1C	none (no result: CHO parental Ca, OX1R antag-1, OX1R antag-2, GPR7 antagonist)
COc1cccc(-c2nc(-c3ccccn3)no2)c1OC	none
COc1ccc2c(Cl)c(C(=O)N/N=C/c3ccc4c(c3)OCO4)sc2c1	none
Cc1ccc(S(=O)(=O)Nc2cccc3cccnc23)cc1	CHO parental Ca 41.7
CCCCNC(=O)C1(C)CCN1C(=O)c1cc(OC)ccc1Br (centres undefined)	none (no result: CHO parental Ca, OX1R antag-1, OX1R antag-2, GPR7 antagonist)
CCCCNC(=O)c1sc(=S)n2c1[nH]c(=O)c1ccccc12	OX1R antag-2 52
O=C(COC(=O)COc1ccccc1F)NCc1ccco1	none (no result: GPR7 antagonist)
O=Cc1cnc(N2CCN(c3ccccc3)CC2)s1	none
Cc1cccc(NC(=O)C2CCCCN2S(=O)(=O)c2ccccc2)c1C (centres undefined)	OX1R antag-2 33 (no result: GPR7 antagonist)
CC(NC(=O)c1ccc(Cl)cc1Cl)C(c1ccccc1)N1CCOCC1 (centres undefined)	none
Cc1cc(-c2ccc(C(C)C)c(S(=O)(=O)N3CC(=O)Nc4ccccc43)c2)on1	OX1R antag-2 39
Cc1ccc(-c2cc3cccc[n+]3cc2-c2ccc(C)cc2)cc1	GPR7 antagonist 22
CC1(C)N=c2ccc([N+](=O)[O-])c(N)c2=[N+]1[O-]	OX1R antag-2 75
O=[N+]([O-])c1cc(NCCO)c(N2CCCCCC2)c2nonc12	OX1R antag-2 46.0
Cc1c(Cl)cccc1NC(=O)C(=O)NNC(=O)c1ccccc1F	CHO parental Ca 23.8
CC(=O)c1ccc(-c2nnc(CCC(=O)N(C)Cc3cccc4cnccc34)o2)s1	OX1R antag-2 35
NC(=O)NOCc1ccc(Cl)cc1Cl	none
O=S(=O)(CCSc1nc2ccccc2s1)c1nc2ccccc2s1	OX1R antag-2 53
COC(=O)C1=C(C)N(C)C(=NCc2ccccc2C(F)(F)F)NC1CCc1ccccc1 (centres undefined)	none (no result: CHO parental Ca, OX1R antag-1, OX1R antag-2, GPR7 antagonist)
O=C(N/N=C/c1c[nH]c2ccc(Br)cc12)c1ccc2c(c1)OCO2	OX1R antag-2 69
CC1CCN(CCC(=O)N/N=C/c2ccc([N+](=O)[O-])cc2)CC1	OX1R antag-2 44.6
CC1CCCN(C(=O)COC(=O)CSc2ccc(C(N)=O)cc2[N+](=O)[O-])C1 (centres undefined)	OX1R antag-2 74 (no result: GPR7 antagonist)
Cc1cc(O)cc(=O)n1-c1cccc([N+](=O)[O-])c1	none (no result: CHO parental Ca, OX1R antag-1, OX1R antag-2, GPR7 antagonist)
Cc1cc(C)nc(N2CCC(C(=O)Nc3ccc4c(c3)OCO4)CC2)n1	none
O=C(OCCNc1nc(-c2ccccc2)nc2ccccc12)c1cccnc1	OX1R antag-2 48

Source: PubChem BioAssay (The Scripps Research Institute Molecular Screening Center)
